proCasp7 act: activates human procaspase-7, counter-screen for procaspase-3 activators; P55210; 0.093% of 330,000 active; recombinant procaspase-7, Ac-DEVD-pNA absorbance 405 nm; D23A/D198A/D206A triple mutant, cannot self-cleave; scale: DMSO 0, 5 µM enzyme 100; AID 463210; activation, % at 8.5 µM;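 active = percent activation above the screen-wide mean plus 3 SD, cut at about 25% in these data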
Target sequence (P55210 whole entry D23A/D198A/D206A): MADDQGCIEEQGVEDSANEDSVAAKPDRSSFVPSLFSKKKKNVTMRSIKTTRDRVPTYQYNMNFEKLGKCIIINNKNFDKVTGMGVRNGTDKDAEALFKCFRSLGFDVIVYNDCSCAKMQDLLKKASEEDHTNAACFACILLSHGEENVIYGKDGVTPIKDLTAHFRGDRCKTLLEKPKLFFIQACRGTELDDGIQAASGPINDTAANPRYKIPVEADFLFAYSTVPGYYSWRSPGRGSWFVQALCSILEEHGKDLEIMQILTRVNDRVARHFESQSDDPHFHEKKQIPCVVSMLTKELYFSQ
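Assay system: Uncleavable procaspase-7 mutant enzyme / Input: 2 µM procaspase-7 mutant as dispensed / Dosing: single nominal 8.5 µM compound dose, 0.8% DMSO final / Timing: 1 h enzyme–compound preincubation and 2 h substrate reaction, both 25 °C / Detection: p-Nitroaniline absorbance at 405 nm, read at 0 and 120 min / Replication: singlicate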
VLA-4 inh: inhibition in a human VLA-4 binding assay; P13612; VLA-4 expressing cells, ligand binding flow cytometry; inhibition, % (about 7 µM as worked out from the volumes in the protocol); 0.2% of 330,000 active; AID 2557; in the data active = inhibition above about 50%
JMJD2C inh: inhibitors of human GASC-1 (JMJD2C) demethylase; Q9H3R0; GST-JMJD2C(1-420) H3K9me3 demethylation, DELFIA europium; inhibition, % at 2.35 µM; 0.069% of 330,000 active; AID 2099;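 active = more than half of a compound's replicate wells show inhibition beyond 50%, single wells judged on their own value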;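 also: signal counts dimethyl H3K9 product captured on neutravidin plate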
Lipid droplet: hepatic lipid droplet formation modulation. inhibition, % at 6.5 µM. AML12 mouse hepatocytes, oleate lipid droplets, BODIPY imaging. 0.4% of 240,000 active;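 active = lipid droplet intensity inhibited by at least 50%, with more than 500 cells counted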
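material = mouse AML12 hepatocyte cell line, fixed after treatment | also added = 100 µM oleic acid challenge | doses = compound at 6.5 µM only | schedule = overnight exposure | technique = Image-based BODIPY and DAPI two-channel analysis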
procasp3 activ: activates human procaspase-3. recombinant procaspase-3 D3A, Ac-DEVD-pNA absorbance 405 nm. activation, % at 8.5 µM. 0.11% of 330,000 active;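 active = activation above the mean of all tested compounds plus 3 SD, cut at about 21% in these data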
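System: Procaspase-3 D3A mutant. Medium: Zinc-free 300 mM NaCl, 50 mM HEPES, 0.01% Triton X-100. Schedule: 1 h preincubation plus 2 h reaction at 25 °C. Measured by: 405 nm absorbance of p-nitroaniline, reads at 0 and 120 min. Read-out: percent activation relative to control range.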
GRK2 inh: blocks RNA aptamer binding to human GRK2; AID 488847; 0.59% of 330,000 active; inhibition of aptamer binding, % at 10 µM; bead flow cytometry, FAM-aptamer displacement from GRK2;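 active = inhibition of aptamer binding above 40%, roughly 3 SD of noise, on plates passing a quality check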;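 also: median bead fluorescence of bound FAM aptamer so fluorescent compounds give negative values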
GRK2 inh confirm: human GRK2 inhibition confirmation, cherry pick 1. shares compounds with GRK2 inh. bead-bound GRK2, FAM-aptamer displacement, flow cytometry. aptamer displacement, % at 10 µM. 4% of 2,000 active. AID 504451;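 active = aptamer displacement above 40%, near three times the noise of non-fluorescent compounds, on plates passing quality checks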;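 also: negative values mostly reflect intrinsic compound fluorescence rather than true enhancement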
FAM quench CP1: counter-screen for GRK2 aptamer inhibitors: fluorescent aptamer quenchers | shares compounds with GRK2 inh | Carboxyfluorescein RNA aptamer on beads, flow cytometry quenching; hits give low values | fluorescence response (% of DMSO), % at 10 µM | 2,000 tested, under 10 active | AID 504580;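 active = compounds that quench the bead-bound fluorescent RNA probe, cutting fluorescence to under half of the solvent control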;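 also: counterscreen run without GRK2 so only probe quenching by compound is measured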
GRK2 CP2: human GRK2 inhibition confirmation, cherry pick 2 | shares compounds with GRK2 inh | bead-bound GRK2, FAM-aptamer displacement, flow cytometry | inhibition of aptamer binding, % at 10 µM | 360 tested, under 10 active;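 active = inhibition of aptamer binding above 40%, about triple the noise seen with nonglowing compounds, on plates passing quality control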;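 also: negative values mostly come from compounds that fluoresce themselves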
FAM quench SP: aptamer fluorescence quenching in GRK2 counter-screen. shares compounds with GRK2 inh. carboxyfluorescein RNA aptamer beads, flow cytometry quenching; hits give low values. fluorescence response vs DMSO, % at 10 µM. 360 tested, under 10 active. AID 588494;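 active = response vs DMSO under 50%, meaning signal dropped by over half, treated as fluorescence quencher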;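 also: labelled aptamer on streptavidin beads without GRK2 as a quench counter-screen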
Numbers stand for hits; 0 = inactive; - = not tested or not shown. Sampled rows, rich in hits. Any-hit rate of the full collection: about 1.3%.

SMILES	proCasp7 act	VLA-4 inh	JMJD2C inh	Lipid droplet	procasp3 activ	GRK2 inh	GRK2 inh confirm	FAM quench CP1	others
Cc1nc(C(N)=O)c(N)n1CCc1ccccc1	0	0	0	0	0	0	-	-
CCOC(=O)c1c(-c2ccccc2)oc2ccc(O)c(CN3CCOCC3)c12	0	0	0	0	0	0	-	-
Cc1cc(=O)oc2cc(OCC(=O)N/N=C/c3cc([N+](=O)[O-])ccc3O)ccc12	0	0	0	0	0	75	0	0
CCC(=O)Nc1cccc(C2=NOC3(C2)C[C@H](C(N)=O)N(C(=O)CC#N)C3)c1 (stereo partly specified)	0	0	0	0	0	0	-	-	GRK2 CP2=0;FAM quench SP=0
CC(C)Cc1nc2oc3c(=O)[nH]cnc3c2c2c1CCC2	0	0	0	-	0	93	0	0
O=[N+]([O-])c1cccc(S(=O)(=O)N2CN(c3ccc(Br)cc3)c3nc4ccccc4nc32)c1	0	0	0	-	0	0	-	-
C=CCC[C@@H](Cc1ccc(F)cc1)C(=O)OC[C@@H](NC(=O)[C@@H](CC=C)CC(=O)N[C@@H](CO)Cc1ccccc1)C(C)(C)C	0	0	0	-	0	0	-	-
CC(C)Oc1ccc(S(=O)(=O)N2CCCCC2)cc1NC(=O)C1=COCCO1	0	0	0	-	0	0	-	-
C=CCOc1cccc(NC(=O)c2ccccc2SC)c1	0	0	0	0	0	92	0	0
CCc1ccc(Nc2nnc(SCC(=O)NC(=O)CN3CCCC3=O)s2)cc1	0	0	-	-	0	45	0	0
c1coc(CN(Cc2cccs2)Cc2nnnn2C2CCCCC2)c1	0	0	0	0	0	0	-	-
CCCCC[C@@H]1C=C(C(=O)O)[C@H](c2ccc(C)cc2)N1S(=O)(=O)c1ccc(C)cc1	0	0	-	-	0	0	-	-
Cc1cc(S(=O)(=O)N2CCCCC2CCNC(=O)C(=O)NCc2cccnc2)ccc1F (stereo unspecified)	0	0	0	-	0	100	0	0
O=C(Nc1c(Cl)cc(Cl)cc1C(=O)NCc1cccnc1)c1ccc(Cl)cc1Cl	0	0	-	-	0	0	-	-
COC(=O)c1ccc(OC(=O)CCS(=O)(=O)c2ccc(C)cc2)cc1	0	0	0	-	0	0	-	-
Oc1ccc(CCNc2c3ccccc3nc3ccccc23)cc1O	0	0	0	0	0	0	-	-
Cc1cccc(Oc2c(C=O)c3ccccc3n2C)c1	0	0	0	-	0	0	-	-
O=C(CN1C(=O)COc2ccc(S(=O)(=O)N3CCOCC3)cc21)Nc1cccc(Cl)c1	0	0	0	0	0	66	0	0
CC(C)[C@H]1C=C(C(=O)O)O[C@@H](OCCCCO)C1	0	-	0	0	0	-	-	-
O=C(NC1CCN(C(=O)c2cccc([N+](=O)[O-])c2)CC1)c1ccccc1	0	0	0	-	0	98	0	0
Cc1oc(-c2ccc(Cl)cc2)nc1CN1CCCC(C(=O)NCc2ccccn2)C1 (stereo unspecified)	0	0	0	-	0	0	0	0
O=C(O)c1ccc(Cl)cc1Nc1nc2cc(Cl)ccc2o1	0	0	0	0	0	0	-	-
CSc1cccc(NC(=S)N2CCCN(Cc3ccccc3F)C2)c1	0	0	0	0	0	0	-	-
CC(CCC(=O)O)C1CC[C@@]2(C)C3C(=O)CC4C(C)(C)C(O)CC[C@]4(C)C3C(=O)C[C@]12C (stereo partly specified)	0	0	0	0	0	44	0	0

Assay outcomes as filed in PubChem.
